According to PubChem BioAssay AID652046 (Broad Institute, 2013):
Results filed as inconclusive are left out. Active and inactive are the calls of the source.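 How the source made its calls: active means fitted curve falls past -35% activity change at a concentration no higher than twice the top tested dose; inconclusive means no clear call, values can overlap the other calls; inactive means the rest, including activity in the opposite direction.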

Tested on: not listed separately
Experiment: IL-1beta-stimulated NF-kB eGFP reporter inhibition, dose response, selectivity assay for EBV LMP1 NF-kB inhibitor project, cell-based, dsRed control, flow cytometry, dry powder (AID 652046)
Conditions: IL-1beta-stimulated NF-kB eGFP reporter/dsRed, flow cytometry, 16 h; at 18 µM (top of the series)
In short: (§1)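 Assay system: HEK293 cells with NF-κB-driven eGFP and constitutive dsRed reporters | Probe or stimulus: IL-1beta stimulation | Incubation: 16 h compound exposure, 37 °C | Measured by: Flow cytometry, scatter-gated live cells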

Row | Compound | activity change, negative = inhibition
1 | Cc1cc(C(=O)Nc2ccc3c(c2)C(=O)N(C)[C@@H]2CC[C@H](CC(=O)NCc4ccc(-c5ccccc5)cc4)O[C@H]2CO3)no1 | -15.2% (inactive)

Same assay, conditions: IL-1beta-stimulated NF-kB eGFP reporter/dsRed, flow cytometry, 16 h; at 19.5 µM (top of the series)

Row | Compound | activity change, negative = inhibition
2 | CCNC(=O)C[C@H]1CC[C@@H]2[C@H](COc3ccc(NC(=O)c4cc(C)on4)cc3C(=O)N2C)O1 | 0.718% (inactive)
3 | O=C(C[C@@H]1C[C@H]2c3cc(NS(=O)(=O)c4ccc(F)cc4)ccc3O[C@H]2[C@H](CO)O1)NCc1ccc(Oc2ccccc2)cc1 | 6.68% (inactive)
4 | CNC(=O)C[C@H]1CC[C@@H]2[C@H](COc3ccc(NC(=O)c4cc(C)on4)cc3C(=O)N2C)O1 | -2.16% (inactive)
5 | CN(C)c1ccc2c(c1)[C@@H]1C[C@@H](CC(=O)NCC3CC3)O[C@@H](CO)[C@@H]1O2 | -1.79% (inactive)
6 | COc1ccccc1CNC(=O)C[C@@H]1C[C@H]2c3cc(N(C)C)ccc3O[C@H]2[C@H](CO)O1 | 2.93% (inactive)
7 | COCCNC(=O)C[C@H]1CC[C@@H]2[C@H](COc3ccc(NC(=O)c4cc(C)on4)cc3C(=O)N2C)O1 | 1.68% (inactive)
8 | CN(C)c1ccc2c(c1)[C@@H]1C[C@@H](CC(=O)NCc3ccc(Oc4ccccc4)cc3)O[C@@H](CO)[C@@H]1O2 | 4.75% (inactive)
9 | CN1C(=O)c2cc(NS(C)(=O)=O)ccc2OC[C@@H]2O[C@@H](CC(=O)NCc3ccc(-c4ccccc4)cc3)CC[C@H]21 | 10.3% (inactive)
10 | CN(C)c1ccc2c(c1)[C@@H]1C[C@@H](CC(=O)N3CCc4ccccc4C3)O[C@@H](CO)[C@@H]1O2 | 4.65% (inactive)
11 | CN(C)c1ccc2c(c1)[C@@H]1C[C@@H](CC(=O)NCc3ccc4c(c3)OCO4)O[C@@H](CO)[C@@H]1O2 | -8.36% (inactive)
12 | COCCNC(=O)C[C@@H]1C[C@H]2c3cc(N(C)C)ccc3O[C@H]2[C@H](CO)O1 | -7.46% (inactive)
13 | CCCNC(=O)C[C@H]1CC[C@@H]2[C@H](COc3ccc(NC(=O)c4cc(C)on4)cc3C(=O)N2C)O1 | 2% (inactive)
14 | CN(C)c1ccc2c(c1)[C@@H]1C[C@@H](CC(=O)NCCc3ccccc3)O[C@@H](CO)[C@@H]1O2 | -4.63% (inactive)

Same assay, conditions: IL-1beta-stimulated NF-kB eGFP reporter/dsRed, flow cytometry, 16 h; at 21 µM (top of the series)

Row | Compound | activity change, negative = inhibition
15 | Cc1cc(C(=O)Nc2ccc3c(c2)C(=O)N(C)[C@@H]2CC[C@H](CC(=O)N[C@@H](C)c4ccccc4)O[C@H]2CO3)no1 | 5.36% (inactive)
16 | Cc1cc(C(=O)Nc2ccc3c(c2)C(=O)N(C)[C@@H]2CC[C@H](CC(=O)NCc4ccc(-c5ccccc5)cc4)O[C@@H]2CO3)no1 | 4.6% (inactive)

Tested on: IL-1beta-stimulated NF-kB eGFP reporter/dsRed, flow cytometry, 16 h
Experiment: as above
Conditions: not given
In short: as §1

Row | Compound | AC35 [µM]
17 | Cc1cc(C(=O)Nc2ccc3c(c2)C(=O)N(C)[C@@H]2CC[C@H](CC(=O)N[C@H](C)c4ccccc4)O[C@H]2CO3)no1 | 15.9
18 | O=C(C[C@@H]1C[C@H]2c3cc(NC(=O)NC4CCCC4)ccc3O[C@H]2[C@H](CO)O1)NCc1ccc(Oc2ccccc2)cc1 | 17.1
19 | CN(C)c1ccc2c(c1)[C@@H]1C[C@@H](CC(=O)NCc3ccccc3F)O[C@@H](CO)[C@@H]1O2 | 20.8
20 | O=C(C[C@@H]1C[C@H]2c3cc(NC(=O)Nc4ccccc4F)ccc3O[C@H]2[C@H](CO)O1)NCc1ccc(Oc2ccccc2)cc1 | 16.3
21 | CN(C)c1ccc2c(c1)[C@@H]1C[C@@H](CC(=O)N3CCOCC3)O[C@@H](CO)[C@@H]1O2 | 2.09
22 | CN(C)c1ccc2c(c1)[C@@H]1C[C@@H](CC(=O)NCc3cc(F)ccc3F)O[C@@H](CO)[C@@H]1O2 | 2.23
23 | COc1ccccc1[C@]1(C)ON(c2ccccc2C(F)(F)F)C1=O | 10.7
24 | Cc1cc(C(=O)Nc2ccc3c(c2)C(=O)N(C)[C@@H]2CC[C@H](CC(=O)NC4CCCC4)O[C@H]2CO3)no1 | 9.72
25 | CS(=O)(=O)Nc1ccc2c(c1)[C@@H]1C[C@@H](CC(=O)NCc3ccc(Oc4ccccc4)cc3)O[C@@H](CO)[C@@H]1O2 | 0.664
26 | Nc1ccn([C@@H]2O[C@H](CO)[C@@H](O)C2O)c(=O)n1 (stereo partly drawn) | 19.1
27 | CN1C(=O)c2cc(NC(=O)Nc3ccccc3F)ccc2OC[C@@H]2O[C@@H](CC(=O)NCc3ccc(-c4ccccc4)cc3)CC[C@H]21 | 0.14
28 | O=C(Nc1ccc(C(F)(F)F)cc1)Nc1ccc2c(c1)[C@H]1C[C@@H](CC(=O)N3CCc4ccccc4C3)O[C@@H](CO)[C@H]1O2 | 12.7
